ChEMBL document CHEMBL4321824, “Structure-Activity Relationships of cyclo(l-Tyrosyl-l-tyrosine) Derivatives Binding to Mycobacterium tuberculosis CYP121: Iodinated Analogues Promote Shift to High-Spin Adduct” (J Med Chem, 2019)

What was measured:
[1] = target: T1, Cytochrome P450 (Mycobacterium tuberculosis, UniProt A0A0T9WNE5); assay: Binding affinity to Mycobacterium tuberculosis CYP121 expressed in Escherichia coli HMS174 (DE3) assessed as compound-adduct formation by measuring high spin complex at 0.5 to 2 mM incubated for 20 mins by EPR Spectroscopic method (reference value: 0%)
T1 sequence (A0A0T9WNE5 whole entry): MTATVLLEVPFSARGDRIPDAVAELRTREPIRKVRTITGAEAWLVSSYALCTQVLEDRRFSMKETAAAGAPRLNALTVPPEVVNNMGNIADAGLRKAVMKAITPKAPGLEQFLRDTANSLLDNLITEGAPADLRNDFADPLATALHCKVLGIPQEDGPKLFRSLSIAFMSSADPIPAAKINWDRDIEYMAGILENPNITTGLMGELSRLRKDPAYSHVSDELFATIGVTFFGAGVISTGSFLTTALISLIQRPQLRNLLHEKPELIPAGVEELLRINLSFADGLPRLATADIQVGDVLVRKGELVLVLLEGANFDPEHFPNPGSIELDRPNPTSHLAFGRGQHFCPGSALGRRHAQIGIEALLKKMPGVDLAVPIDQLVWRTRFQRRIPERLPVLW
Method in brief: (§1)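 EPR samples contained 155 µM CYP121 (untagged or His6-tagged) in 100 mM HEPES, 100 mM KCl, pH 7.5, with ligand or DMSO at a final 0.5–2 mM depending on solubility. Samples were incubated 20 min at room temperature and briefly centrifuged before spectra were recorded; the high-spin heme signal was assessed.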

[2] = target: T1, Cytochrome P450; assay: Binding affinity to Mycobacterium tuberculosis CYP121 expressed in Escherichia coli HMS174 (DE3) by UV-visible scanning spectrophotometric analysis
Method in brief: (§2)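 Spectrophotometric titration of 3–4 µM CYP121 (untagged or N-terminal His6-tagged) at 25 °C in 100 mM potassium phosphate, 200 mM KCl, pH 7.8. Ligand in DMSO added stepwise from 0 µM until no further spectral change; spectra recorded 250–800 nm. Difference spectra taken against ligand-free enzyme, and peak-minus-trough ΔAmax plotted against [ligand]. KD obtained by hyperbolic fit, or Hill fit for sigmoidal data.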

[3] = target: T1, Cytochrome P450; assay: Binding affinity to Mycobacterium tuberculosis Mycobacterium tuberculosis CYP121 expressed in Escherichia coli HMS174 (DE3) assessed as compound-adduct formation by measuring high spin complex by UV-visible scanning spectrophotometric analysis relative to control; parameters: concentration or dose not given beside the values
Method in brief: (§3)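 Fraction of high-spin heme taken from UV-Vis titration spectra of CYP121 (untagged or His6-tagged; 3–4 µM, 25 °C, 100 mM potassium phosphate, 200 mM KCl, pH 7.8). %HS calculated from absorbances at 415 and 393 nm using LS and HS extinction coefficients.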

[4] = system: Mycobacterium tuberculosis; assay: Antimycobacterial activity against Mycobacterium tuberculosis H37Rv assessed as reduction in bacterial growth after 7 days by resazurin based fluorescence assay; format: functional; settings: 168 h
Method in brief: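 Mtb H37Rv grown in 7H9 with ADC to OD 0.6–0.8, then diluted to OD600 0.001 and added to 1:2 serial compound dilutions (usually from 100 µM; 0.1% DMSO). Incubated 7 days at 37 °C, then 0.05% w/v resazurin for 24 h at 37 °C. Fluorescence read at 590 nm, background subtracted, and survival expressed relative to untreated wells. Rifampicin served as positive control.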

[5] = target: T1, Cytochrome P450; assay: Stability in Mycobacterium tuberculosis assessed as CYP121-catalyzed turnover; format: ADME
[6] = target: T1, Cytochrome P450; assay: Binding affinity to Mycobacterium tuberculosis His6-tagged CYP121 assessed as compound-adduct formation by measuring high spin complex at 0.5 to 2 mM incubated for 20 mins by EPR Spectroscopic method (reference value: 0%); method in brief: as §1
[7] = target: T1, Cytochrome P450; assay: Binding affinity to Mycobacterium tuberculosis CYP121 expressed in Escherichia coli HMS174 (DE3) at 120 uM by UV-visible scanning spectrophotometric analysis
[8] = target: T1, Cytochrome P450; assay: Binding affinity to Mycobacterium tuberculosis His6-tagged CYP121 by UV-visible scanning spectrophotometric analysis; method in brief: as §2
[9] = target: T1, Cytochrome P450; assay: Binding affinity to Mycobacterium tuberculosis His6-tagged CYP121 assessed as compound-adduct formation by measuring high spin complex by UV-visible scanning spectrophotometric analysis relative to control; parameters: concentration or dose not given beside the values; method in brief: as §3
[10] = target: T1, Cytochrome P450; assay: Potency index, ratio of cyclo(L-Tyrosine-L-tyrosine) Kd for binding affinity to Mycobacterium tuberculosis CYP121 expressed in Escherichia coli HMS174 (DE3) to test compound Kd for binding affinity to Mycobacterium tuberculosis His6-tagged CYP121 by UV-visible scanning spectrophotometric analysis
[11] = target: T1, Cytochrome P450; assay: Potency index, ratio of cyclo(L-Tyrosine-L-tyrosine) Kd to test compound Kd for binding affinity to Mycobacterium tuberculosis CYP121 expressed in Escherichia coli HMS174 (DE3) by UV-visible scanning spectrophotometric analysis

SMILES	Activity [1] [%]	Kd [2] [µM]	Activity [3] [%]	MIC [4] [µM]	Stability [5]	Activity [6] [%]	Activity [7]	Kd [8] [µM]	Activity [9] [%]	Ratio [10]	Ratio [11]
O=C1N[C@@H](Cc2ccccc2)C(=O)N[C@H]1Cc1ccccc1	0	2.4	3	> 100	Stable	–	–	–	–	–	–
O=C1N[C@@H](Cc2ccc(O)cc2)C(=O)N[C@H]1Cc1ccc(O)cc1	2.7	–	52	–	–	–	–	–	–	–	–
O=C1N[C@@H](Cc2ccc(O)cc2)C(=O)N[C@H]1Cc1ccccc1	1.4	80.8	5	> 100	Stable	–	–	–	–	–	–
Cc1cc(O)cc(C)c1C[C@@H]1NC(=O)[C@H](Cc2ccc(O)cc2)NC1=O	–	–	–	> 100	Stable	1.9	Not Active	> 100	1	–	–
O=C1N[C@@H](Cc2ccc(I)cc2)C(=O)N[C@H]1Cc1ccc(I)cc1	7.5	0.72	3	> 100	Stable	–	–	–	–	<= 100	–
COc1ccc(C[C@@H]2NC(=O)[C@H](Cc3ccc(O)cc3)NC2=O)cc1	64	10.4	61	> 100	Stable	–	–	–	–	–	3
Cc1cc(C[C@@H]2NC(=O)[C@H](Cc3ccc(O)cc3)NC2=O)cc(C)c1O	–	–	–	> 100	Stable	62	–	15.1	75	–	–
Cc1cc(O)ccc1C[C@@H]1NC(=O)[C@H](Cc2ccc(O)cc2)NC1=O	–	–	–	> 100	Stable	0.6	–	39.8	20	–	–
O=C1N[C@@H](Cc2ccc(O)c(I)c2)C(=O)N[C@H]1Cc1ccc(O)c(I)c1	100	0.45	100	> 100	Stable	–	–	–	–	<= 100	–
O=C1N[C@@H](Cc2ccc(O)c(I)c2)C(=O)N[C@H]1Cc1ccc(O)cc1	–	–	–	> 100	Stable	86	–	0.28	98	<= 100	–
O=C1N[C@@H](Cc2ccc(O)c(F)c2)C(=O)N[C@H]1Cc1ccc(O)cc1	–	–	–	> 100	Stable	1.2	–	12.8	36	–	–
Cc1cc(C[C@@H]2NC(=O)[C@H](Cc3ccc(O)cc3)NC2=O)ccc1O	–	–	–	> 100	Stable	11	–	1.1	91	–	–
O=C1N[C@@H](Cc2ccc(F)cc2)C(=O)N[C@H]1Cc1ccc(F)cc1	1.5	6.3	1	> 100	Stable	–	–	–	–	–	–
O=C1N[C@@H](Cc2ccc(O)c(Cl)c2)C(=O)N[C@H]1Cc1ccc(O)cc1	–	–	–	> 100	Stable	21	–	1.5	68	–	–
COc1ccc(C[C@@H]2NC(=O)[C@H](Cc3ccc(OC)cc3)NC2=O)cc1	56	29.4	35	> 100	Stable	–	–	–	–	–	–
O=C1N[C@@H](Cc2ccc(O)c(Br)c2)C(=O)N[C@H]1Cc1ccc(O)cc1	–	–	–	> 100	Stable	68	–	0.46	85	–	–
O=C1N[C@H]2Cc3ccc(O)c(c3)-c3cc(ccc3O)C[C@@H]1NC2=O	–	–	–	–	Unstable	–	–	–	–	–	–
O=C1N[C@@H](Cc2cc(I)c(O)c(I)c2)C(=O)N[C@H]1Cc1ccc(O)cc1	–	–	–	> 100	Stable	38	–	9.1	74	–	–
